Test results from ChEMBL document CHEMBL3352281, “Canthin-6-one displays antiproliferative activity and causes accumulation of cancer cells in the G2/M phase” (J Nat Prod, 2014).
The source made the active and inactive calls. The calls are words filed in the database; no cut-off is given here.

Experiments:
[1] = tested on: C6; assay: Induction of apoptosis in rat C6 cells assessed as induction of procaspase-3 cleavage at 40 uM after 48 hrs by Western blot method; assay type: functional, cell-based
Outline: (§1)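 Western blot: 40 000 cells/well exposed 2−4 days to 40 μM (HeLa 10 and 30 μM) or 0.2% DMSO. Lysed in Laemmli buffer, run on 12.5% SDS-PAGE, moved to nitrocellulose. Probed overnight at 4 °C with rabbit anti-caspase-3 (1/1000), then Alexa-488 secondary. β-Actin loading control; fluorescence read on a laser scanner.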

[2] = tested on: HeLa; assay: Antiproliferative activity against human HeLa cells assessed as inhibition of cell growth at 40 uM after 2 days; assay type: functional; conditions: 48 h, read-out: GI
Outline: (§2)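 Cell counting: 40 000 cells/well seeded and grown at 37 °C, 5% CO2 in medium with 10% FCS, 2 mM glutamine and penicillin-streptomycin (Ham's F12 for PC-3, RPMI for Jurkat, DMEM for the others). Compound added from a 50-fold stock in 10% DMSO; controls 0.2% DMSO. Quadruplicate wells trypsinized (Jurkat not) and counted in a Malassez chamber; mean ± SEM, n = 4.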

[3] = tested on: PC-3; assay: Induction of apoptosis in human PC3 cells assessed as induction of procaspase-3 cleavage at 40 uM after 48 hrs by Western blot method; assay type: functional; outline: as §1
[4] = tested on: HeLa; assay: Antiproliferative activity against human HeLa cells assessed as inhibition of cell growth at 10 to 60 uM after 4 days; assay type: functional, cell-based; conditions: 96 h; outline: as §2
[5] = Toxicity against human NHDF assessed as cell viability at 80 uM incubated for 3 days by MTT assay; assay type: cell-based; conditions: NHDF cells, read-out: Activity
Outline: (§3)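 Normal human dermal fibroblasts kept 3 days in DMEM with 10% FCS at increasing concentrations up to 160 μM, DMSO-matched controls. MTT reduction read at 540 nm as percentage viability (mean ± SEM, n = 3), with microscopic morphology scoring.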

[6] = tested on: C6; assay: Antiproliferative activity against rat C6 cells assessed as induction of cell death at 40 to 60 uM after 4 days; assay type: functional
Outline: (§4)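 Cells seeded at 40 000 per well and grown at 37 °C, 5% CO2 with 10% FCS, 2 mM glutamine and penicillin-streptomycin (Ham's F12 for PC-3, RPMI for Jurkat, DMEM for HT-29, HeLa, C6, NIH-3T3). Compound added from a 50-fold solution in 10% DMSO; controls 0.2% DMSO. Quadruplicate wells trypsinized (Jurkat not) and counted in a Malassez chamber; mean ± SEM, n = 4.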

[7] = tested on: HeLa; assay: Induction of apoptosis in human HeLa cells assessed as induction of procaspase-3 cleavage at 10 uM after 48 hrs by Western blot method; assay type: functional; outline: as §1
[8] = tested on: PC-3; assay: Inhibition of DNA synthesis in human PC3 cells assessed as reduction in post-mitotic nuclei level at 40 uM pre-incubated for 30 hrs by immunofluorescence microscopy (reference value: 85%); assay type: functional; conditions: PC-3, read-out: INH
[9] = tested on: HeLa; assay: Induction of apoptosis in human HeLa cells assessed as induction of procaspase-3 cleavage at 30 uM after 48 hrs by Western blot method; assay type: functional; outline: as §1
[10] = tested on: PC-3; assay: Inhibition of DNA synthesis in human PC3 cells assessed as reduction in BrdU incorporation at 40 uM pre-incubated for 30 hrs by Southern blotting method; assay type: functional
Outline: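 PC-3, 10^6 cells per flask, held 30 h at 40 μM or 0.2% DMSO, then 18 h BrdU labeling. Genomic DNA isolated by proteinase K/phenol-chloroform; 400 ng run on agarose, blotted to nitrocellulose, acid-denatured, probed with anti-BrdU and Alexa 647 secondary. Scanned signal normalized to ethidium bromide DNA fluorescence.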

[11] = tested on: C6; assay: Antiproliferative activity against rat C6 cells assessed as inhibition of cell growth at 10 to 60 uM after 4 days; assay type: functional, cell-based; conditions: C6, 96 h; outline: as §2
[12] = tested on: PC-3; assay: Induction of cell cycle arrest in human PC3 cells assessed as accumulation at S phase at 40 uM incubated for 48 hrs by propidium iodide staining based flow cytometry (reference value: 21.6 +/- 0.2%); assay type: functional
[13] = tested on: PC-3; assay: Induction of apoptosis in human PC3 cells assessed as induction of procaspase-3 cleavage at 40 uM after 96 hrs by Western blot method; assay type: functional; outline: as §1
[14] = tested on: Jurkat; assay: Antiproliferative activity against human Jurkat cells assessed as induction of cell death at 40 to 60 uM after 4 days; assay type: functional; outline: as §4
[15] = tested on: NIH3T3; assay: Induction of apoptosis in mouse NIH/3T3 cells assessed as induction of procaspase-3 cleavage at 40 uM after 48 hrs by Western blot method; assay type: functional, cell-based; outline: as §1
[16] = tested on: HT-29; assay: Induction of apoptosis in human HT-29 cells assessed as induction of procaspase-3 cleavage at 40 uM after 48 hrs by Western blot method; assay type: functional; outline: as §1
[17] = Toxicity against human NHDF assessed as cell viability at 160 uM incubated for 3 days by MTT assay; assay type: cell-based; conditions: NHDF cells, read-out: Activity; outline: as §3
[18] = tested on: HT-29; assay: Antiproliferative activity against human HT-29 cells assessed as induction of cell death at 40 to 60 uM after 4 days; assay type: functional; outline: as §4
[19] = tested on: PC-3; assay: Antiproliferative activity against human PC3 cells assessed as inhibition of cell growth at 40 uM after 4 days; assay type: functional, cell-based; outline: as §2
[20] = Antiproliferative activity against mouse NIH/3T3 cells assessed as inhibition of cell growth at 10 to 60 uM after 4 days; assay type: functional, cell-based; conditions: NIH3T3, 96 h; outline: as §2
[21] = Toxicity against human NHDF assessed as cell viability up to 20 uM incubated for 3 days by MTT assay; assay type: cell-based; conditions: NHDF cells, read-out: Activity; outline: as §3
[22] = tested on: PC-3; assay: Induction of cell cycle arrest in human PC3 cells assessed as accumulation at G1 phase at 40 uM incubated for 48 hrs by propidium iodide staining based flow cytometry (reference value: 57.8 +/- 0.6%); assay type: functional
[23] = tested on: NIH3T3; assay: Antiproliferative activity against mouse NIH/3T3 cells assessed as inhibition of cell growth at 40 uM after 4 days; assay type: functional, cell-based; outline: as §2
[24] = tested on: Jurkat; assay: Antiproliferative activity against human Jurkat cells assessed as inhibition of cell growth at 10 to 60 uM after 4 days; assay type: functional, cell-based; conditions: 96 h; outline: as §2
[25] = tested on: Jurkat; assay: Antiproliferative activity against human Jurkat cells assessed as inhibition of cell growth at 40 uM after 4 days; assay type: functional, cell-based; outline: as §2
[26] = tested on: HeLa; assay: Antiproliferative activity against human HeLa cells assessed as inhibition of cell growth at 10 uM after 4 days; assay type: functional; conditions: 96 h, read-out: GI; outline: as §2
[27] = tested on: PC-3; assay: Reduction in mitotic spindles formation in human PC3 cells at 40 uM incubated for 48 hrs by tubulin immunofluorescence assay; assay type: functional; conditions: PC-3, 48 h
Outline: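 Mitotic spindles: PC-3 in chamber slides (10 000/well), 2 days with 40 μM or 0.2% DMSO. Ethanol/glycine fixation, anti-β-tubulin 1/200 for 2 h at 37 °C, then Alexa 488 secondary. Mitotic cells scored by fluorescence microscopy in random fields; at least 6000−10 000 cells counted per group.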

[28] = tested on: HT-29; assay: Antiproliferative activity against human HT-29 cells assessed as inhibition of cell growth at 40 uM after 4 days; assay type: functional, cell-based; outline: as §2
[29] = tested on: PC-3; assay: Induction of cell cycle arrest in human PC3 cells assessed as accumulation at G2/M phase at 40 uM incubated for 48 hrs by flow propidium iodide staining based flow cytometry (reference value: 20 +/- 0.6%); assay type: functional
[30] = Toxicity against human NHDF assessed as reduction in cell viability incubated for 3 days by MTT assay; assay type: cell-based; conditions: NHDF cells; outline: as §3
[31] = Toxicity against human NHDF assessed as cell viability at 40 uM incubated for 3 days by MTT assay; assay type: cell-based; conditions: NHDF cells, read-out: Activity; outline: as §3
[32] = tested on: Jurkat; assay: Induction of apoptosis in human Jurkat cells assessed as induction of procaspase-3 cleavage at 40 uM after 48 hrs by Western blot method; assay type: functional, cell-based; outline: as §1
[33] = tested on: C6; assay: Antiproliferative activity against rat C6 cells assessed as inhibition of cell growth at 40 uM after 4 days; assay type: functional, cell-based; outline: as §2
[34] = Antiproliferative activity against human PC3 cells assessed as inhibition of cell growth at 10 to 60 uM after 4 days; assay type: functional, cell-based; conditions: PC-3, 96 h; outline: as §2
[35] = tested on: HT-29; assay: Antiproliferative activity against human HT-29 cells assessed as inhibition of cell growth at 10 to 60 uM after 4 days; assay type: functional, cell-based; conditions: HT-29, 96 h; outline: as §2
[36] = Antiproliferative activity against human PC3 cells assessed as induction of cell death at 40 to 60 uM after 4 days; assay type: functional, PC-3; outline: as §4
[37] = Antiproliferative activity against mouse NIH/3T3 cells assessed as induction of cell death at 40 to 60 uM after 4 days; assay type: functional, NIH3T3; outline: as §4

For `O=c1ccc2nccc3c4ccccc4n1c23` [CANTHIN-6-ONE], the Activity [1] was “inactive”, the inhibition of growth at 40 µM [2] was greater than 90% and the “fold change (FC)” value [3] was 2. The EC50 [4] was 5 µM, the viability at 72 h, 80 µM [5] was 64% and the Activity [6] was “<=30%”. For the same compound, the “fold change (FC)” value [7] was 1.5, the inhibition at 40 µM [8] was 60% and the “fold change (FC)” value [9] was 3.5. It also gave an inhibition at 40 µM [10] of 80%, an EC50 [11] of 15 µM and an Activity [12] of 13.3%. The “fold change (FC)” value [13] was 7, the Activity [14] was “<=30%” and the Activity [15] was “inactive”. The “fold change (FC)” value [16] was 2, the viability at 72 h, 160 µM [17] was 33% and the Activity [18] was “<=30%”. The “growth inhibition (GI)” value [19] was “Active”, the EC50 [20] was 15 µM and the viability at 72 h [21] was 80%. The Activity [22] was 38.1%, the “growth inhibition (GI)” value [23] was “Active” and the EC50 [24] was 15 µM. The “growth inhibition (GI)” value [25] was “Active”, the inhibition of growth at 10 µM [26] was 100% and the inhibition at 40 µM [27] was 80%. The “growth inhibition (GI)” value [28] was “Active”, the Activity [29] was 47.8% and the EC50 at 3 days [30] was 115 µM. For the same compound, the viability at 72 h, 40 µM [31] was 80%, the Activity [32] was “inactive” and the “growth inhibition (GI)” value [33] was “Active”. The EC50 [34] was 15 µM, the EC50 [35] was 15 µM and the Activity [36] was “<=30%”. The Activity [37] was “<=30%”.
